Experimental data from ChEMBL document CHEMBL1121573, “2-(Aminomethyl)phenols, a new class of saluretic agents. 1. Effects of nuclear substitution” (J Med Chem, 1980).

Experiments:
[1] = system: Rattus norvegicus; experiment: Oral diuretic activity was evaluated by measuring K+ excretion in Rat at 9 mg/kg […] ( 0-5 hr); assay type: ADME, organism-based, Urine; parameters: dose 9 mg/kg
Summary of the method: (§1)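 Female Charles-River rats (150–170 g) were kept overnight on a sugar diet with water ad libitum. Test substance was dissolved in DMF and diluted with water containing Tween 80 to a final 4% DMF vehicle, then given po in 5.0 mL. Rats were housed three per metabolism cage, and 0–5 h urine was assayed for Na⁺, K⁺ and Cl⁻ alongside concurrent placebo groups. Values are mequiv × 100 per cage, geometric means of three cages per dose.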

[2] = system: Rattus norvegicus; experiment: Oral diuretic activity was evaluated by measuring K+ excretion in Rat at 27 mg/kg after […] ( 0-5 hr); assay type: ADME, organism-based, Urine; parameters: dose 27 mg/kg; details: in vivo; summary of the method: as §1
[3] = system: Canis familiaris; experiment: Oral diuretic activity was evaluated by measuring Cl- excretion in dog at 10 mg/kg after […] ( 0-6 hr); assay type: ADME, organism-based, Canis lupus familiaris, Urine; parameters: dose 10 mg/kg, route intraperitoneal; details: in vivo
[4] = system: Rattus norvegicus; experiment: Oral diuretic activity was evaluated by measuring Na+ excretion in Rat at 27 mg/kg after […] ( 0-5 hr); assay type: ADME, organism-based, Urine; parameters: dose 27 mg/kg
Summary of the method: (§2)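 Female Charles-River rats (150–170 g) were kept overnight on a sugar diet with water ad libitum. Compound was dissolved in DMF, then diluted with water containing Tween 80 (3 drops/100 mL) to a final 4% DMF, and given po in 5.0 mL. Rats were housed three per metabolism cage. Urine from 0–5 h was analysed for Na+, K+ and Cl−, with concurrent placebo controls. Values are mequiv × 100 per cage, geometric mean of three cages per dose.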

[5] = system: Canis familiaris; experiment: Oral diuretic activity was evaluated by measuring K+ excretion in dog at 5 mg/kg after ip administration ( 0-6 hr); assay type: ADME, organism-based, Canis lupus familiaris, Urine; parameters: dose 5 mg/kg, route intraperitoneal; details: in vivo
Summary of the method: (§3)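 Spontaneous urine was pooled with bladder urine collected by catheterization at 6 h. Volume was measured and Na+, K+ and Cl− were determined by standard methods. Values are geometric means.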

[6] = system: Rattus norvegicus; experiment: Evaluated for salidiuretic activity measured as sodium ion excretion in Rat, administered orally at a dose of 50 mg/kg; assay type: functional, Urine; parameters: unit not given beside the values; details: route oral
Summary of the method: (§4)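 Female Charles-River rats (150–170 g), overnight on sugar diet with water ad libitum. Compound dissolved in DMF, diluted with water containing Tween 80 (final 4% DMF), given po in 5.0 mL; concurrent vehicle placebo. Three rats per metabolism cage; 0–5 h urine analysed for Na+, K+, Cl-. Values: mequiv × 100 per cage, geometric means of three cages per dose; scored 0–6 by Na+.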

[7] = system: Canis familiaris; experiment: Oral diuretic activity was evaluated by measuring K+ excretion in dog at 10 mg/kg after ip administration ( 0-6 hr); assay type: ADME, organism-based, Canis lupus familiaris, Urine; parameters: dose 10 mg/kg, route intraperitoneal; details: in vivo; summary of the method: as §3
[8] = system: Rattus norvegicus; experiment: Oral diuretic activity was evaluated by measuring Na+ excretion in Rat at 9 mg/kg […] ( 0-5 hr); assay type: ADME, organism-based, Urine; parameters: dose 9 mg/kg; details: in vivo, ip; summary of the method: as §2
[9] = system: Canis familiaris; experiment: Oral diuretic activity was evaluated by measuring Cl- excretion in dog at 1 mg/kg after […] ( 0-6 hr); assay type: ADME, organism-based, Canis lupus familiaris, Urine; parameters: dose 1 mg/kg, route intraperitoneal; details: in vivo
[10] = system: Canis familiaris; experiment: Oral diuretic activity was evaluated by measuring Na+ excretion in dog at 1 mg/kg after ip administration ( 0-6 hr); assay type: ADME, organism-based, Canis lupus familiaris, Urine; parameters: dose 1 mg/kg, route intraperitoneal; details: in vivo; summary of the method: as §3
[11] = system: Canis familiaris; experiment: Oral diuretic activity was evaluated by measuring Cl- excretion in dog at 20 mg/kg after […] ( 0-6 hr); assay type: ADME, organism-based, Canis lupus familiaris, Urine; parameters: dose 20 mg/kg, route intraperitoneal; details: in vivo
[12] = system: Canis familiaris; experiment: Oral diuretic activity was evaluated by measuring Na+ excretion in dog at 10 mg/kg after […] ( 0-6 hr); assay type: ADME, organism-based, Canis lupus familiaris, Urine; parameters: dose 10 mg/kg; details: in vivo
Summary of the method: (§5)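 Dogs; spontaneous urine was pooled with bladder urine drained by catheter at the end of 6 h. Urine volume was measured, and aliquots were assayed for Na+, K+ and Cl− by standard methods. Values are geometric means, expressed as mequiv over 0–6 h.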

[13] = system: Canis familiaris; experiment: Compound administered intravenously at a dose of 5 mg/kg was evaluated for salidiuretic activity measured as sodium ion excretion in Dog; Value ranges from 800-899; assay type: ADME, organism-based, Canis lupus familiaris, Urine; parameters: dose 5 mg/kg, route intravenous; unit not given beside the values; details: in vivo, iv
Summary of the method: (§6)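 Conditioned female mongrel dogs, postabsorptive, water-loaded (500 mL po) 1 h before sodium pentobarbital anesthesia (30 mg/kg iv). Bladder catheter; creatinine 4 g sc; phosphate–mannitol buffer pH 7.4 infused (3.0 mL/min) throughout. […] Urine Na+ measured; response scored 0–6.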

[14] = system: Canis familiaris; experiment: Oral diuretic activity was evaluated by measuring Na+ excretion in dog at 20 mg/kg after […] ( 0-6 hr); assay type: ADME, organism-based, Canis lupus familiaris, Urine; parameters: dose 20 mg/kg; details: in vivo; summary of the method: as §5
[15] = system: Rattus norvegicus; experiment: Oral diuretic activity was evaluated by measuring Na+ excretion in Rat at 81 mg/kg […] ( 0-5 hr); assay type: ADME, organism-based, Urine; parameters: dose 81 mg/kg; summary of the method: as §2
[16] = system: Rattus norvegicus; experiment: Oral diuretic activity was evaluated by measuring Na+ excretion in Rat at 3 mg/kg […] ( 0-5 hr); assay type: ADME, organism-based, Urine; parameters: dose 3 mg/kg; details: in vivo, ip; summary of the method: as §2
[17] = system: Rattus norvegicus; experiment: Oral diuretic activity was evaluated by measuring K+ excretion in Rat at 3 mg/kg after […] ( 0-5 hr); assay type: ADME, organism-based, Urine; parameters: dose 3 mg/kg; summary of the method: as §1
[18] = system: Canis familiaris; experiment: Oral diuretic activity was evaluated by measuring Cl- excretion in dog at 5 mg/kg after […] ( 0-6 hr); assay type: ADME, organism-based, Canis lupus familiaris, Urine; parameters: dose 5 mg/kg, route intraperitoneal; details: in vivo
[19] = system: Rattus norvegicus; experiment: Oral diuretic activity was evaluated by measuring Cl- excretion in Rat at 3 mg/kg after […] ( 0-5 hr); assay type: ADME, organism-based, Urine; parameters: dose 3 mg/kg, route intraperitoneal; details: in vivo
[20] = system: Rattus norvegicus; experiment: Maximum fall in mean arterial blood pressure was measured in SH rats when compound was administered at 20 mg/kg perorally; assay type: functional; details: route oral
[21] = Compound administered orally at a dose of 5 mg/kg was evaluated for salidiuretic activity measured as sodium ion excretion in Rat; assay type: organism-based; parameters: dose 5 mg/kg; details: Urine; summary of the method: as §4
[22] = system: Rattus norvegicus; experiment: Compound administered orally at a dose of 81 mg/kg was evaluated for salidiuretic activity measured as sodium ion excretion in Rat; assay type: ADME, organism-based, Urine; parameters: dose 81 mg/kg, route oral; unit not given beside the values; details: in vivo, po; summary of the method: as §4
[23] = Evaluated for salidiuretic activity measured as sodium ion excretion in Rat, administered orally at a dose of 16.5 mg/kg; assay type: organism-based; parameters: dose 16.5 mg/kg; details: Urine; summary of the method: as §4
[24] = system: Rattus norvegicus; experiment: Oral diuretic activity was evaluated by measuring Cl- excretion in Rat at 9 mg/kg […] ( 0-5 hr); assay type: ADME, organism-based, Urine; parameters: dose 9 mg/kg; details: in vivo; summary of the method: as §1
[25] = system: Canis familiaris; experiment: Oral diuretic activity was evaluated by measuring K+ excretion in dog at 20 mg/kg after ip administration ( 0-6 hr); assay type: ADME, organism-based, Canis lupus familiaris, Urine; parameters: dose 20 mg/kg, route intraperitoneal; details: in vivo; summary of the method: as §3
[26] = system: Rattus norvegicus; experiment: Oral diuretic activity was evaluated by measuring K+ excretion in Rat at 81 mg/kg […] ( 0-5 hr); assay type: ADME, organism-based, Urine; parameters: dose 81 mg/kg; summary of the method: as §1
[27] = system: Rattus norvegicus; experiment: Oral diuretic activity was evaluated by measuring Cl- excretion in Rat at 27 mg/kg after […] ( 0-5 hr); assay type: ADME, organism-based, Urine; parameters: dose 27 mg/kg, route intraperitoneal; details: in vivo
[28] = system: Rattus norvegicus; experiment: Oral diuretic activity was evaluated by measuring Cl- excretion in Rat at 81 mg/kg after […] ( 0-5 hr); assay type: ADME, organism-based, Urine; parameters: dose 81 mg/kg, route intraperitoneal; details: in vivo
[29] = system: Canis familiaris; experiment: Oral diuretic activity was evaluated by measuring K+ excretion in dog at 1 mg/kg after ip administration ( 0-6 hr); assay type: ADME, organism-based, Canis lupus familiaris, Urine; parameters: dose 1 mg/kg, route intraperitoneal; details: in vivo; summary of the method: as §3
[30] = system: Canis familiaris; experiment: Oral diuretic activity was evaluated by measuring Na+ excretion in dog at 5 mg/kg after ip administration ( 0-6 hr); assay type: ADME, organism-based, Canis lupus familiaris, Urine; parameters: dose 5 mg/kg, route intraperitoneal; details: in vivo
Summary of the method: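 Urine collected over 0–6 h: spontaneous voids were pooled with bladder urine taken by catheterization at 6 h. Urine volume was measured, and aliquots were analysed for Na+, K+ and Cl− by standard methods. Electrolyte excretion is reported as geometric means.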

[31] = system: Canis familiaris; experiment: Compound administered intravenously at a dose of 5 mg/kg was evaluated for salidiuretic activity measured as sodium ion excretion in Dog; act above 5 mg/kg; assay type: ADME, organism-based, Canis lupus familiaris, Urine; details: in vivo, iv; summary of the method: as §6

## Cl.NCc1c(O)c(Cl)cc(Cl)c1Cl
[1]
  Diuretic activity: 0.32
[2]
  Diuretic activity: 0.45
[3]
  Diuretic activity: 27.27
[4]
  Diuretic activity: 1.89
[5]
  Diuretic activity: 4.5
[6]
  Diuretic activity: 2.4
[7]
  Diuretic activity: 5
[8]
  Diuretic activity: 0.94
[9]
  Diuretic activity: 6.5
[10]
  Diuretic activity: 5.25
[11]
  Diuretic activity: 50.25
[12]
  Diuretic activity: 20.64
[13]
  Diuretic activity: 800
[14]
  Diuretic activity: 37.25
[15]
  Diuretic activity: 2.77
[16]
  Diuretic activity: 0.41
[17]
  Diuretic activity: 0.25
[18]
  Diuretic activity: 19.63
[19]
  Diuretic activity: 0.46
[20]
  MAP: 18 mmHg
[21]
  Diuretic activity: 0.5
[22]
  Diuretic activity: 2.9
[23]
  Diuretic activity: 1.4
[24]
  Diuretic activity: 1.19
[25]
  Diuretic activity: 8.25
[26]
  Diuretic activity: 0.6
[27]
  Diuretic activity: 2.36
[28]
  Diuretic activity: 3.47
[29]
  Diuretic activity: 2.25
[30]
  Diuretic activity: 14.75

## NCc1cc(Cl)cc(Cl)c1O
[6]
  Diuretic activity: 1.8
[21]
  Diuretic activity: 0.4
[31]
  Diuretic activity: active above 5 mg/kg
[22]
  Diuretic activity: 2.4
[23]
  Diuretic activity: 0.6
